Measured values published in ChEMBL document CHEMBL1152661, “Synthesis of tetraglucosyl- and tetrapolyamine-tetrabenzoporphyrin conjugates for an application in PDT” (Bioorg Med Chem, 2009).
Converted amounts (≈) assume the structure as drawn.

What was measured:
[1] = Induction of singlet oxygen production assessed as appearance of ergosterol acetate epidioxide at 10 uM after 10 mW/cm'2 irradiation for 30 mins by TLC; format: physicochemical; conditions: 0.5 h
[2] = system: HaCaT; experiment: Photocytotoxicity against human HaCaT cells preincubated for 24 hrs in dark followed by illumination at 5.5 x 10^-2 mW/cm'2 light measured after 24 hrs post illumination by MTT assay; format: functional, cell-based
[3] = system: MCF7; experiment: Photocytotoxicity against human MCF7 cells preincubated for 24 hrs in dark followed by illumination at 5.5 x 10^-2 mW/cm'2 light measured after 24 hrs post illumination by MTT assay; format: functional, cell-based
[4] = Photostability assessed as residual absorbance at 2.5 mW/cm'2 irradiation for 15 mins by photobleaching test; format: physicochemical; conditions: read-out: Stability
Outline: (§1)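 Solutions were irradiated with white light at fluence 2.5 mW/cm2. Absorbance was measured at the Soret band maximum and reported as % residual absorbance versus irradiation time.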

[5] = Photostability assessed as residual absorbance at 2.5 mW/cm'2 irradiation for 30 mins by photobleaching test; format: physicochemical; conditions: read-out: Stability; outline: as §1
[6] = Photostability assessed as residual absorbance at 2.5 mW/cm'2 irradiation for 60 mins by photobleaching test; format: physicochemical; conditions: read-out: Stability; outline: as §1
[7] = Octanol-water partition coefficient, log P at 300 uM by absorption spectroscopy; format: physicochemical
Outline: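 1-Octanol/water partitioning at 25 °C using equal volumes of water and 1-octanol. Dye solution at 300 µM was vortexed and centrifuged. Aliquots of each phase were diluted separately into MeOH, and dye concentration was read by absorption spectroscopy. log P = log([dye]octanol/[dye]water).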

[8] = Photostability assessed as residual absorbance at 2.5 mW/cm'2 irradiation for 45 mins by photobleaching test; format: physicochemical; conditions: read-out: Stability; outline: as §1
[9] = Homo sapiens, HaCaT, read-out: IC50
[10] = Homo sapiens, MCF7, read-out: IC50

In the case of PORFIMER SODIUM, the Activity [1] is reported as “Active”, the IC50 ([2]; hacat) is reported as 0.0787 µg/mL and the IC50 ([3]; mcf7) is reported as 1.224 µg/mL.

For `NCCOCCOCCNC(=O)c1ccc(-c2c3nc(c(-c4ccc(C(=O)NCCOCCOCCN)cc4)c4[nH]c(c(-c5ccc(C(=O)NCCOCCOCCN)cc5)c5nc(c(-c6ccc(C(=O)NCCOCCOCCN)cc6)c6[nH]c2c2ccccc62)-c2ccccc2-5)c2ccccc42)-c2ccccc2-3)cc1`, the Activity [1] was “Active”.

With `O=C1OC2(c3ccccc31)c1cc(Br)c(O)c(Br)c1Oc1c2cc(Br)c(O)c1Br` [EOSIN] the Activity [1] was “Active”.

For `OC[C@H]1O[C@@H](Oc2ccc(-c3c4nc(c(-c5ccc(O[C@@H]6O[C@H](CO)[C@@H](O)[C@H](O)[C@H]6O)cc5)c5[nH]c(c(-c6ccc(O[C@@H]7O[C@H](CO)[C@@H](O)[C@H](O)[C@H]7O)cc6)c6nc(c(-c7ccc(O[C@@H]8O[C@H](CO)[C@@H](O)[C@H](O)[C@H]8O)cc7)c7[nH]c3c3ccccc73)-c3ccccc3-6)c3ccccc53)-c3ccccc3-4)cc2)[C@H](O)[C@@H](O)[C@@H]1O`, the remaining at 0.25 h [4] was 100%, the remaining at 0.5 h [5] was 99% and the remaining at 1 h [6] was 95%. The logP at 300 µM [7] was 0.18, the Activity [1] was “Active” and the remaining at 0.75 h [8] was 98%. The IC50 [2, 9] was 0.971 µg/mL (≈ 0.636 µM) and the IC50 [3, 10] was 8.41 µg/mL (≈ 5.51 µM).

`NCCCCN(CCCN)CCCCNC(=O)c1ccc(-c2c3nc(c(-c4ccc(C(=O)NCCCCN(CCCN)CCCCN)cc4)c4[nH]c(c(-c5ccc(C(=O)NCCCCN(CCCN)CCCCN)cc5)c5nc(c(-c6ccc(C(=O)NCCCCN(CCCN)CCCCN)cc6)c6[nH]c2c2ccccc62)-c2ccccc2-5)c2ccccc42)-c2ccccc2-3)cc1` gave a remaining at 0.25 h [4] of 100%, a remaining at 0.5 h [5] of 99% and a remaining at 1 h [6] of 96%. The logP at 300 µM [7] was -0.21, the Activity [1] was “Active” and the remaining at 0.75 h [8] was 97%. It also gave an IC50 [2, 9] of 3.42 µg/mL (≈ 1.92 µM) and an IC50 [3, 10] of 7.28 µg/mL (≈ 4.08 µM).

In the case of `CC(C)(C)OC(=O)NCCCCN(CCCCNC(=O)c1ccc(-c2c3nc(c(-c4ccc(C(=O)NCCCCN(CCCCNC(=O)OC(C)(C)C)CCCNC(=O)OC(C)(C)C)cc4)c4[nH]c(c(-c5ccc(C(=O)NCCCCN(CCCCNC(=O)OC(C)(C)C)CCCNC(=O)OC(C)(C)C)cc5)c5nc(c(-c6ccc(C(=O)NCCCCN(CCCCNC(=O)OC(C)(C)C)CCCNC(=O)OC(C)(C)C)cc6)c6[nH]c2c2ccccc62)-c2ccccc2-5)c2ccccc42)-c2ccccc2-3)cc1)CCCNC(=O)OC(C)(C)C`, the Activity [1] is reported as “Active”.

`NCCCNCCCCN(CCCN)CCCCNC(=O)c1ccc(-c2c3nc(c(-c4ccc(C(=O)NCCCCN(CCCN)CCCCNCCCN)cc4)c4[nH]c(c(-c5ccc(C(=O)NCCCCN(CCCN)CCCCNCCCN)cc5)c5nc(c(-c6ccc(C(=O)NCCCCN(CCCN)CCCCNCCCN)cc6)c6[nH]c2c2ccccc62)-c2ccccc2-5)c2ccccc42)-c2ccccc2-3)cc1` gave a remaining at 0.25 h [4] of 100%, a remaining at 0.5 h [5] of 100% and a remaining at 1 h [6] of 97%. The logP at 300 µM [7] was -0.47, the Activity [1] was “Active” and the remaining at 0.75 h [8] was 99%. The IC50 ([2]; hacat) was “Not Active” and the IC50 ([3]; mcf7) was “Not Active”.

With `CC(C)(C)OC(=O)NCCOCCOCCNC(=O)c1ccc(-c2c3nc(c(-c4ccc(C(=O)NCCOCCOCCNC(=O)OC(C)(C)C)cc4)c4[nH]c(c(-c5ccc(C(=O)NCCOCCOCCNC(=O)OC(C)(C)C)cc5)c5nc(c(-c6ccc(C(=O)NCCOCCOCCNC(=O)OC(C)(C)C)cc6)c6[nH]c2c2ccccc62)-c2ccccc2-5)c2ccccc42)-c2ccccc2-3)cc1` the Activity [1] was “Active”.

In the case of `CC(C)(C)OC(=O)NCCCN(CCCCNC(=O)c1ccc(-c2c3nc(c(-c4ccc(C(=O)NCCCCN(CCCCN(CCCNC(=O)OC(C)(C)C)C(=O)OC(C)(C)C)CCCNC(=O)OC(C)(C)C)cc4)c4[nH]c(c(-c5ccc(C(=O)NCCCCN(CCCCN(CCCNC(=O)OC(C)(C)C)C(=O)OC(C)(C)C)CCCNC(=O)OC(C)(C)C)cc5)c5nc(c(-c6ccc(C(=O)NCCCCN(CCCCN(CCCNC(=O)OC(C)(C)C)C(=O)OC(C)(C)C)CCCNC(=O)OC(C)(C)C)cc6)c6[nH]c2c2ccccc62)-c2ccccc2-5)c2ccccc42)-c2ccccc2-3)cc1)CCCCN(CCCNC(=O)OC(C)(C)C)C(=O)OC(C)(C)C`, the Activity [1] is reported as “Active”.

With `c1ccc(-c2c3nc(c(-c4ccccc4)c4[nH]c(c(-c5ccccc5)c5nc(c(-c6ccccc6)c6[nH]c2c2ccccc62)-c2ccccc2-5)c2ccccc42)-c2ccccc2-3)cc1` [Ar4TBP] the IC50 ([2]; hacat) was “Not Active” and the IC50 ([3]; mcf7) was “Not Active”.

In the case of `CC(=O)OC[C@H]1O[C@H](OCC(=O)NCOCCOCCNC(=O)c2ccc(-c3c4nc(c(-c5ccc(C(=O)NCCOCCOCNC(=O)CO[C@H]6O[C@H](COC(C)=O)[C@@H](OC(C)=O)[C@H](OC(C)=O)[C@H]6O)cc5)c5[nH]c(c(-c6ccc(C(=O)NCCOCCOCNC(=O)CO[C@H]7O[C@H](COC(C)=O)[C@@H](OC(C)=O)[C@H](OC(C)=O)[C@H]7O)cc6)c6nc(c(-c7ccc(C(=O)NCCOCCOCNC(=O)CO[C@H]8O[C@H](COC(C)=O)[C@@H](OC(C)=O)[C@H](OC(C)=O)[C@H]8O)cc7)c7[nH]c3c3ccccc73)-c3ccccc3-6)c3ccccc53)-c3ccccc3-4)cc2)[C@H](O)[C@@H](OC(C)=O)[C@@H]1OC(C)=O`, the Activity [1] is reported as “Active”.

With `O=C([O-])c1c(Cl)c(Cl)c(Cl)c(Cl)c1-c1c2cc(I)c(=O)c(I)c-2oc2c(I)c([O-])c(I)cc12.[K+].[K+]` the Activity [1] was “Active”.
